Results as given in ChEMBL document CHEMBL4627246, “Pyroglutamide-Based P2X7 Receptor Antagonists Targeting Inflammatory Bowel Disease” (J Med Chem, 2020).
Active and inactive are the calls of the source. Unless noted, the rule behind the calls is not given here.

What was measured:
[1] = target: T1, P2X purinoceptor 7 (Homo sapiens) (UniProt Q99572); assay: Inhibition of human P2X7 expressed in human HEK293 cells assessed as reduction in BzATP-stimulated TO-PRO-3 incorporation at 10 uM preincubated with compound and TO-PRO-3 for 15 mins prior to BzATP addition and measured after 1 hr by Fluo-3AM dye based flow cytometry relative to control; type: cell-based
T1 sequence (whole entry): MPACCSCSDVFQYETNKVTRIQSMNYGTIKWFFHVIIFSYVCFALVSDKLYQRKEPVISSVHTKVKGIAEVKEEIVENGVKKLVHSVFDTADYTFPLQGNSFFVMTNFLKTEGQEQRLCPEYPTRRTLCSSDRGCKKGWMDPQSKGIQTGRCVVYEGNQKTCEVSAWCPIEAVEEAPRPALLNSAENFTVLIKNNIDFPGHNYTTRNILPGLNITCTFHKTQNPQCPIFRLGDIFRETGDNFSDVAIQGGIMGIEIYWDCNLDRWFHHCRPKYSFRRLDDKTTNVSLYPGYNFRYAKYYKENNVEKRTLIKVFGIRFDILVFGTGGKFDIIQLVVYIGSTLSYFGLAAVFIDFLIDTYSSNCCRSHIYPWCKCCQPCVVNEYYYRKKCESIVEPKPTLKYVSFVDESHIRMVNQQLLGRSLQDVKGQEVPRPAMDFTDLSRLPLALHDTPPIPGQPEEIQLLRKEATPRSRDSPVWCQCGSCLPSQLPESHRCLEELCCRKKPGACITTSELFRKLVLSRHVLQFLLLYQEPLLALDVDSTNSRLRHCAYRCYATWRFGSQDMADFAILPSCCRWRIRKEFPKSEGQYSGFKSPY
Summary of the method: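 HEK-293 cells overexpressing human P2RX7 loaded with Fluo-3 AM, then incubated with TO-PRO-3 (large pore uptake) and propidium iodide (viability) plus compound (10⁻⁵ M single point) for 15 min before BzATP 100 µM. After 1 h, flow cytometry; percentage of Fluo-3/TO-PRO-3 double-positive cells calculated. Mean of n ≥ 2 with positive control.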

[2] = target: T1, P2X purinoceptor 7 (Homo sapiens); assay: Antagonist activity at P2X7 receptor in human THP-1 cells assessed as inhibition of LPS and BzATP-induced IL-1beta production at 10^-6 mol/L pretreated with compound followed by LPS/BzATP addition and measured after 2 to 6 hrs by ELISA; type: cell-based; conditions: TDE = time-dependent effect
Summary of the method: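 PMA (100nM)-differentiated THP-1 macrophages (RPMI 1640, 10% FCS), 10^6 cells, pretreated with antagonist at […], then challenged with LPS 10 μmol/L and BzATP 70 μmol/L at 37 °C, 5% CO2; IL1β measured by ELISA, including the 6 h point; mean ± SD, P<0.05 significant.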

P2X purinoceptor 7 = target: T2, P2X purinoceptor 7 (Homo sapiens, UniProt Q99572); assay: Displacement of [3H]-A804598 from human P2X7 expressed in human HEK293 cell membrane incubated for 1 hr by microplate scintillation counting method; type: cell membranes
T2 sequence (Q99572 whole entry): T1 sequence (whole entry)

[3] = Metabolic stability in human liver microsomes assessed as half life at 0.2 mg/ml incubated for 60 mins by UPLC/MS-MS analysis; type: ADME, Microsome
[4] = Drug metabolism in mouse measured after 40 mins; type: ADME; conditions: read-out: Drug metabolism
[5] = Metabolic stability in human liver microsomes assessed as intrinsic clearance at 0.2 mg/ml incubated for 60 mins by UPLC/MS-MS analysis; type: ADME, Microsome; conditions: read-out: CLH
[6] = target: T1, P2X purinoceptor 7 (Homo sapiens); assay: Antagonist activity at P2X7 receptor in human THP-1 cells assessed as inhibition of LPS and BzATP-induced IL-1beta production at 10^-5 mol/L pretreated with compound followed by LPS/BzATP addition and measured after 2 to 6 hrs by ELISA; type: cell-based
Summary of the method: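 THP-1 monocytes grown in RPMI 1640 + 10% FCS, differentiated to macrophages with PMA (100nM); 10^6 cells pretreated with antagonist at 10^-5 mol/L, then exposed to LPS 10 μmol/L plus BzATP 70 μmol/L at 37 °C, 5% CO2; IL1β quantified by ELISA in samples at 2, 4 and 6 h; mean ± SD, significance P<0.05.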

[7] = target: T1, P2X purinoceptor 7 (Homo sapiens); assay: Antagonist activity at P2X7R in human THP1 cells assessed as inhibition of LPS and BzATP-induced ROS production at 10^-5 mol/L pretreated with compound followed by LPS/BzATP addition and measured up to 5 hrs by kinetic chemiluminescence based fluorometric analysis; type: cell-based; conditions: THP-1
Summary of the method: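 PMA-differentiated THP-1 macrophages (10^5 cells) in RPMI 1640 + 10% FBS pretreated with antagonist at 10^-5 mol/L, then LPS 10 μmol/L plus BzATP 70 μmol/L at 37 °C, 5% CO2; horseradish peroxidase (50 μg/mL) and luminol (50 μM) mixture added, chemiluminescence read on a fluorometer; cell-free H2O2 serves as positive control.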

[8] = Solubility of compound in saline at 1mg/ml; type: physicochemical; conditions: buffer
HEK293 = assay: Cytotoxicity against human HEK293 cells assessed as reduction in cell viability at 10^-5 mol/L incubated for 72 hrs; type: cell-based; conditions: hek293, 72 h, 10 µM
Summary of the method: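 Wild-type and P2RX7-transfected HEK293 cells exposed to compound for 72 hours; viability compared against untreated control.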

[9] = target: T3, P2X purinoceptor 1 (Homo sapiens) (UniProt P51575); assay: Antagonist activity at P2X1 receptor in human platelet assessed as inhibition of thrombin-induced platelet aggregation at 10 '-5 to 10^-6 mol/L pretreated with compound and LPS/BzATP for 10 mins followed by thrombin addition and measured for 8 mins by aggregometry analysis; type: cell-based
T3 sequence (whole entry): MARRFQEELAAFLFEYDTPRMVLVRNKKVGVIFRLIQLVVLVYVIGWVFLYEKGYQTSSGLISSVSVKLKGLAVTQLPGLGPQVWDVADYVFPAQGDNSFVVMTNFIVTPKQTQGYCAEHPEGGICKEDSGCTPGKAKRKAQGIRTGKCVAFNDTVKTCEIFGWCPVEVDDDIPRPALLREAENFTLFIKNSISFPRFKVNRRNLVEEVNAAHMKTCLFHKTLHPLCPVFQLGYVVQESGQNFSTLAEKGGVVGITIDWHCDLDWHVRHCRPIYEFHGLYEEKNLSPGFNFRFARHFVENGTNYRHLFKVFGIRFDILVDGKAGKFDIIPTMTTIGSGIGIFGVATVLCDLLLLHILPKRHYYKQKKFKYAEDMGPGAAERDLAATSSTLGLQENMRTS

[10] = Metabolic stability in human hepatocytes; type: ADME, cell-based, Hepatocyte
[11] = target: T1, P2X purinoceptor 7 (Homo sapiens); assay: Antagonist activity at P2X7R in human THP1 cells assessed as inhibition of LPS and BzATP-induced IL-1beta expression by measuring increase in proIL-1beta expression in cell supernatant extract at 10^-6 mol/L pretreated with compound followed by LPS/BzATP addition and measured after 6 hrs by Western blot analysis; type: cell-based; conditions: THP-1
[12] = target: T1, P2X purinoceptor 7 (Homo sapiens); assay: Antagonist activity at P2X7R in human THP1 cells assessed as inhibition of LPS and BzATP-induced cell death at 10^-6 mol/L pretreated with compound followed by LPS/BzATP addition and measured after 6 hrs by sytox green dye based flow cytometry; conditions: THP-1

CN1C(=O)CC[C@H]1C(=O)NCc1cc(C(F)(F)F)ccc1Cl
inhibition [1]: 0%

O=C(NCc1ccc(Cl)cc1Cl)[C@@H]1CCC(=O)N1Cc1ccc(Cl)cc1
inhibition [1]: 0%

CN(Cc1ccccc1)C(=O)[C@@H]1CCC(=O)N1Cc1ccc(Cl)cc1Cl
inhibition [1]: 0%

COc1ccc(N2C(=O)CC[C@H]2C(=O)NCc2ccc(Cl)cc2Cl)cc1
inhibition [1]: 0%

O=C(NCc1ccc(Cl)cc1Cl)[C@@H]1CCC(=O)N1C(c1ccc(Cl)cc1)c1ccc(Cl)cc1
inhibition [1]: 0%

O=C(NCc1ccccc1Cl)[C@@H]1CCC(=O)N1Cc1ccccc1
inhibition [1]: 0%

O=C(NCc1ccc(Cl)cc1Cl)[C@@H]1COC(=O)N1c1cccs1
inhibition [2]: Tde
IC50 (P2X purinoceptor 7): 15.1 µM
Ki (P2X purinoceptor 7): 3.11 µM
half-life [3]: 1.4 min
metabolised at 40 min [4]: 100%
microsomal CLint [5]: 663 µL/min/mg
inhibition [6]: Active
inhibition [7]: Active
solubility [8]: Insoluble
Activity (HEK293): Non-Toxic
inhibition [1]: 80%
Activity [9]: inactive

COc1ccc(CN2C(=O)[C@@H]3C/C(=C\N(C)C)C(=O)N3C2N(C)C)c(OC)c1 (some centres undefined)
inhibition [1]: 0%

COc1ccc(N2C(=O)[C@@H]3C/C(=C\N(C)C)C(=O)N3C2N(C)C)cc1 (some centres undefined)
inhibition [1]: 0%

O=C(NCc1ccccc1)[C@@H]1CCC(=O)N1Cc1ccc(Cl)cc1Cl
inhibition [1]: 0%

Cc1ccc(NC(=O)[C@@H]2CCC(=O)N2c2ccccc2)cc1
inhibition [1]: 0%

O=C(NCc1ccccc1Cl)[C@@H]1CCC(=O)N1c1ccccc1
inhibition [1]: 0%

CN(C)/C=C1\C[C@H]2C(=O)N(Cc3ccc(Cl)cc3Cl)C(N(C)C)N2C1=O (some centres undefined)
inhibition [1]: 24%

O=C(Nc1ccc(Cl)cc1Cl)[C@@H]1CCC(=O)N1Cc1ccccc1Cl
inhibition [1]: 0%

O=C1N[C@H](C(=O)NCc2ccc(Cl)cc2Cl)C/C1=N\O (stereo in doubt)
inhibition [1]: 52%

O=C(NCc1ccc(Cl)cc1Cl)[C@@H]1CCC(=O)N1c1nccs1
inhibition [2]: Tde
IC50 (P2X purinoceptor 7): 2.38 µM
Ki (P2X purinoceptor 7): 0.489 µM
half-life [3]: 7.5 min
metabolised at 40 min [4]: 93%
microsomal CLint [5]: 253 µL/min/mg
inhibition [6]: Active
inhibition [7]: Active
solubility [8]: Insoluble
Activity (HEK293): Non-Toxic
inhibition [1]: 83%
Stability [10]: Unstable
Activity [9]: inactive

O=C(NCc1ccc(Cl)cc1Cl)[C@@H]1CCC(=O)N1c1ccc(Cl)cc1
inhibition [1]: 0%

O=C(NCc1ccccc1Cl)[C@@H]1CCC(=O)N1Cc1ccc(Cl)cc1
inhibition [1]: 0%

O=C(NCc1ccc(Cl)cc1Cl)[C@@H]1CCC(=O)N1c1ccsc1
inhibition [11]: Active
inhibition [2]: Tde
IC50 (P2X purinoceptor 7): 1.25 µM
Ki (P2X purinoceptor 7): 0.256 µM
half-life [3]: 2.5 min
metabolised at 40 min [4]: 99.9%
microsomal CLint [5]: 762 µL/min/mg
inhibition [6]: Active
inhibition [7]: Active
solubility [8]: Insoluble
inhibition [12]: inactive
Activity (HEK293): Non-Toxic
inhibition [1]: 78%
Stability [10]: Unstable
Activity [9]: inactive

O=C(NCCc1ccccc1)[C@@H]1CCC(=O)N1Cc1ccc(Cl)cc1Cl
inhibition [1]: 0%

COc1ccc(NC(=O)[C@@H]2CCC(=O)N2)cc1OC
inhibition [1]: inactive

COC(=O)[C@@H]1C/C(=C\NCc2ccc(Cl)cc2Cl)C(=O)N1C(=O)OC
inhibition [1]: 99%
